The list is not random: actives were taken first. Their share in the collection is about 3%.
esBAF inh: SWI/SNF esBAF complex inhibition | AID 602393 | reporter increase, % at 12.5 µM | mouse ES cells, Bmi1-luciferase knock-in reporter, 24 h; 100% = twice the neutral-well signal | hit rate 2% among 350,000; in the data active = activation above about 40%;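 also: 0% = median of the plate's neutral control wells and 100% = double that signal; a rise in the Bmi1 reporter signal indicates esBAF inhibition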
XiGFP reactiv: reactivates the inactive X chromosome in mouse fibroblasts; XiGFP mouse fibroblasts, % GFP-positive cells imaging, 3 d; cells co-treated with 5-aza-dC sensitizer; scaled so ellipticine positive control = 100%; AID 743238; activation, % at 7.58 µM; hit rate 0.055% among 360,000;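 active = mean normalized replicate activation at least 10% and every replicate at or above 10%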;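 also: 0% = median of on-plate neutral control wells and 100% = ellipticine 6 µM median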
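System: SV40-immortalized XiGFP fibroblast cells, line 68-5-11 / Incubation: 3-day compound exposure, then 15 min fixation at room temperature / Compound: single concentration per compound, delivered by pin transfer / Buffer or medium: DMEM plus 5-aza-dC sensitizer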
Wnt bcat act: Wnt/beta-catenin pathway activation. hit rate 1.2% among 300,000. activation, % at 9.35 µM. Wnt/beta-catenin reporter cell assay, activator, plate reader; in the data active = activation above about 30%, passing the limit was not always enough;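 also: 0% = neutral control wells and 100% = positive control wells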
CASP6 VEID inh: blocks human caspase-6 cleavage activity; purified caspase-6, Z-VEID-R110 cleavage fluorescence; hit rate 0.53% among 350,000; inhibition, % at 12.5 µM; P55212;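 active = mean inhibition across replicates at least about 35%, with every replicate also reaching that limit, limit read from the data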;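 also: 0% = median of neutral control wells and 100% = no fluorescence left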
Target sequence (P55212 24-179 limits assumed): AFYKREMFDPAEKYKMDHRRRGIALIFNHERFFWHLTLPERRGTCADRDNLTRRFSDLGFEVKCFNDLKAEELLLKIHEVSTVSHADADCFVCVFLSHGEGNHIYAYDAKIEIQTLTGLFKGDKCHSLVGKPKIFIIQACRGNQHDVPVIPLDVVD
Target sequence (P55212 194-293 limits assumed): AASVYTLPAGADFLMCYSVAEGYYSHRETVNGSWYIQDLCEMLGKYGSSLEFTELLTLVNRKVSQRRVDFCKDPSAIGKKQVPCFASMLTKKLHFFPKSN
NSD2 inh: NSD2 (human) methyltransferase inhibition; NSD2 peptide methylation, AlphaScreen, 120 min; AID 743445; inhibition, % at 12.5 µM; hit rate 0.54% among 310,000; in the data active = inhibition above about 50%
MITF TRPM1 HTS: increases MITF-driven TRPM1 promoter luciferase signal; AID 588334; hit rate 0.75% among 300,000; SK-MEL-5 TRPM1-promoter luciferase, 24 h; % of positive control, neutral wells = 0; activation, % at 12.5 µM;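 active = mean activation of at least 80% with every replicate also reaching 80%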;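 also: 0% = neutral control wells and 100% = parthenolide positive control wells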
* = called active by the depositor.

How did Cc1ccc(NC(=O)COc2ccc(-c3nnco3)cc2)cc1S(=O)(=O)N1CCOCC1 do in these assays?
esBAF inh: -1; XiGFP reactiv: 23*; Wnt bcat act: 3; CASP6 VEID inh: -10; NSD2 inh: 7; MITF TRPM1 HTS: -4

What do the screens show for `CCOc1ccc(CCNC(=O)COC(=O)c2cccc(S(=O)(=O)N(C)C)c2)cc1OCC`?
esBAF inh: -1; XiGFP reactiv: 0; Wnt bcat act: -2; CASP6 VEID inh: -3; NSD2 inh: 0; MITF TRPM1 HTS: 2

What do the screens show for `O=C(COC(=O)c1ccc2c(=O)n3c(nc2c1)CCC3)NC1CCS(=O)(=O)C1` (configuration not stated)?
XiGFP reactiv: 0; Wnt bcat act: -1; NSD2 inh: -2; MITF TRPM1 HTS: 15

Results for C[C@H](CO)N1C[C@H](C)[C@@H](CN(C)S(=O)(=O)c2ccc(C(F)(F)F)cc2)OCc2ccccc2-c2ccccc2C1=O ?
esBAF inh: 3; XiGFP reactiv: 0; CASP6 VEID inh: 1

Results for C/C(=N\NC(=O)COc1ccccc1[N+](=O)[O-])c1cccs1 ?
esBAF inh: 53*; XiGFP reactiv: 0; Wnt bcat act: 35*; CASP6 VEID inh: -1; NSD2 inh: -4; MITF TRPM1 HTS: 64

Results for Cc1ccc(NCCC(=O)c2cccs2)cc1C ?
esBAF inh: 68*; XiGFP reactiv: 0; Wnt bcat act: -1; CASP6 VEID inh: -3; NSD2 inh: 5; MITF TRPM1 HTS: 106*

Results for Cc1c(C(=O)Nc2ccccc2)csc1-c1ccccc1 ?
XiGFP reactiv: 0; Wnt bcat act: 59*; NSD2 inh: -1; MITF TRPM1 HTS: 107*

Results for CN(C)c1ccnc(Oc2ccc(C(C)(C)C)cc2)c1C#N ?
esBAF inh: 52*; NSD2 inh: 4; MITF TRPM1 HTS: 48

Results for CC(C)(C)c1cc(C(=O)NNC(=O)Nc2ccccc2)n(Cc2ccccc2)n1 ?
esBAF inh: -3; XiGFP reactiv: 0; Wnt bcat act: -4; CASP6 VEID inh: -7; NSD2 inh: -1; MITF TRPM1 HTS: -5

Results for O=c1sc2ccccc2n1CCCOc1ccccc1 ?
esBAF inh: 81*; Wnt bcat act: 71*; NSD2 inh: -8; MITF TRPM1 HTS: 52

Results for COc1cccc(C(=O)Nc2ccc3c(c2)OC[C@@H](C)NC[C@@H](C)[C@H](OC)CN(C)C3=O)c1 ?
esBAF inh: -1; XiGFP reactiv: 0; CASP6 VEID inh: -5

Results for COc1ccc(/C(N)=N/OC(=O)CCc2ccccc2)cc1OC ?
XiGFP reactiv: 0; CASP6 VEID inh: 0; NSD2 inh: 0; MITF TRPM1 HTS: 12

What do the screens show for `Cc1ccc(S(=O)(=O)N(C)C[C@@H]2OCCCC[C@H](C)Oc3ccc(NC(=O)Nc4cccc5ccccc45)cc3C(=O)N([C@@H](C)CO)C[C@H]2C)cc1`?
esBAF inh: -2; XiGFP reactiv: 0; CASP6 VEID inh: 1

Results for CC(=O)Nc1ccc2c(c1)C(=O)N(C)C[C@H](C)[C@H](CN(C)C(C)=O)O2 ?
XiGFP reactiv: 0

What do the screens show for `CC(C)CCn1c(=O)c2ccccc2n2c(CCC(=O)NC3CCN(Cc4ccccc4)CC3)nnc12`?
esBAF inh: -5; XiGFP reactiv: 0; Wnt bcat act: 1; CASP6 VEID inh: -4; NSD2 inh: 2; MITF TRPM1 HTS: -3

What do the screens show for `CCCNC(=O)[C@@H]1[C@@H](CO)[C@@H]2Cn3c(ccc(-c4ccccc4)c3=O)[C@@H]2N1CC1CC1`?
esBAF inh: 6; XiGFP reactiv: 0; CASP6 VEID inh: 54*

Results for C[C@@H]1CN(C)C(=O)c2cccc(NS(C)(=O)=O)c2O[C@@H]1CN(C)C ?
XiGFP reactiv: 0

What do the screens show for `COc1cc(OC)cc(-c2nnc(SCC(=O)N(C(C)C)C(C)C)o2)c1`?
esBAF inh: -3; CASP6 VEID inh: -4; NSD2 inh: -5; MITF TRPM1 HTS: 4

What do the screens show for `O=C(CSc1nc2ccccc2c(=O)n1NC(=O)c1ccccc1)c1ccccc1`?
esBAF inh: -11; NSD2 inh: -4; MITF TRPM1 HTS: 60

How did O=C(Nc1cccc(F)c1)c1ccc2c(c1)OCO2 do in these assays?
esBAF inh: 78*; NSD2 inh: -1; MITF TRPM1 HTS: 51

What do the screens show for `COc1ccc(COc2ccc3ccc(=O)oc3c2)cc1`?
esBAF inh: 56*; XiGFP reactiv: 0; Wnt bcat act: 26; CASP6 VEID inh: 3; NSD2 inh: -3; MITF TRPM1 HTS: 118*
